Data reported in ChEMBL document CHEMBL1136463, “The relationship between physicochemical properties, in vitro activity and pharmacokinetic profiles of analogues of diamine-containing efflux pump inhibitors” (Bioorg Med Chem Lett, 2003).

Legend:
[1] = Ionization constant (pKa1) of compound was determined; format: physicochemical; details: read-out: pKa1
[2] = Ionization constant (pKa2) of compound was determined; format: physicochemical; details: read-out: pKa2
Pseudomonas aeruginosa = assay: Minimum potentiation concentration required to reduce (potentiate) the activity of antibacterial drug-levofloxacin for Pseudomonas aeruginosa by n-fold in the absence of horse serum; format: functional
Rattus norvegicus [3] = assay: Area under curve (AUC) at a dose 1 mg/kg was determined in rat kidney; format: ADME, organism-based; parameters: dose 1 mg/kg; details: in vivo
How it was run: (§1)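 Male Sprague–Dawley rats with femoral and jugular venous catheters (5 rats), dosed alone or in cassettes of up to five compounds by 2 h constant-rate femoral vein infusion at 1 to 10 mg/kg. One rat killed at 0.25, 2, 8, 16 and 24 h after infusion start. Liver, kidney and lung homogenates assayed by HPLC/MS/MS. Tissue AUC0–24 h normalized to 1 mg/kg.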

Rattus norvegicus [4] = assay: Area under curve (AUC) at a dose 1 mg/kg was determined in rat liver; format: ADME, organism-based; parameters: dose 1 mg/kg; details: in vivo; how it was run: as §1
Rattus norvegicus [5] = assay: Area under curve (AUC) at a dose 1 mg/kg was determined in rat lung; format: ADME, organism-based; parameters: dose 1 mg/kg; details: in vivo; how it was run: as §1
[6] = Partition coefficient (logP); format: physicochemical; details: octanol/water
[7] = Partition coefficient (logD); format: physicochemical; details: octanol/water
[8] = T1/2 (half life) of compound after 2 hr iv infusion of 8.4 mg/kg in three rat; format: ADME, organism-based; parameters: dose 8.4 mg/kg, route intravenous; details: in vivo
[9] = Clearance (Cl) of compound after 2 h iv infusion of 8.4 mg/kg in three rat; format: ADME, organism-based; parameters: dose 8.4 mg/kg, route intravenous; details: in vivo
[10] = Steady state volume distribution (Vss) of compound after 2 hr iv infusion of 8.4 mg/kg in three rat; format: ADME, organism-based; parameters: dose 8.4 mg/kg, route intravenous; details: in vivo, read-out: Vss

SMILES | pKa [1] | pKa [2] | MPC (Pseudomonas aeruginosa) | AUC (Rattus norvegicus [3]) | AUC (Rattus norvegicus [4]) | AUC (Rattus norvegicus [5]) | logP [6] | logD [7] | half-life [8] | clearance [9] | Vd [10]
NCC(=O)N1CCNCC1C(=O)N[C@H](CCc1ccccc1)C(=O)Nc1cnc2ccccc2c1 (stereo partly drawn) | 8.2 | 6.3 | 20 µg/mL | – | – | – | – | – | – | – | –
NCC(=O)N1C[C@@H](N)C[C@@H]1C(=O)N[C@H](CCc1ccccc1)C(=O)Nc1cnc2ccccc2c1 | 8.1 | 7.1 | 10 µg/mL | 79 mg·h/kg | 20 mg·h/kg | 3 mg·h/kg | 1.8 | 0.9 | – | – | –
N[C@@H]1CN[C@@H](CC(=O)N[C@H](CCc2ccccc2)C(=O)Nc2cnc3ccccc3c2)C1 | 9.3 | 6.3 | 5 µg/mL | – | – | – | – | – | – | – | –
N[C@@H]1CN[C@@H](C(=O)N[C@H](CCc2ccccc2)C(=O)Nc2cnc3ccccc3c2)C1 | 8.8 | 5.2 | >40 µg/mL | 25 mg·h/kg | 13 mg·h/kg | 14 mg·h/kg | 2.3 | 1.1 | – | – | –
NC[C@@H]1CN[C@@H](C(=O)N[C@H](CCc2ccccc2)C(=O)Nc2cnc3ccccc3c2)C1 | 9.6 | 6.8 | 5 µg/mL | – | – | – | – | – | – | – | –
NC[C@@H]1CN[C@@H](C(=O)N[C@H](CCc2ccccc2)C(=O)Nc2ccc3ncccc3c2)C1 | 9.6 | 6.9 | 10 µg/mL | 56 mg·h/kg | 22 mg·h/kg | 15 mg·h/kg | 2.3 | 0.5 | 43.8 min | 26.7 mL/min/kg | 0.5 L/kg
NCC(=O)N1C[C@@H](CN)C[C@@H]1C(=O)N[C@H](CCc1ccccc1)C(=O)Nc1ccc2ncccc2c1 | 9 | 7.7 | 10 µg/mL | 100 mg·h/kg | 26 mg·h/kg | 4 mg·h/kg | 1.2 | -0.5 | – | – | –
NCC(=O)N1C[C@@H](N)C[C@@H]1C(=O)N[C@H](CCc1ccccc1)C(=O)Nc1ccc2ncccc2c1 | 8.2 | 7.2 | 20 µg/mL | 96 mg·h/kg | 12 mg·h/kg | 4 mg·h/kg | 1.4 | 0.5 | – | – | –
NCC(=O)N1CCNC(C(=O)N[C@H](CCc2ccccc2)C(=O)Nc2cnc3ccccc3c2)C1 (stereo partly drawn) | 8.5 | 5.4 | >40 µg/mL | – | – | – | – | – | – | – | –
Cc1cc2nc([C@@H](CCc3ccccc3)NC(=O)[C@H]3C[C@H](N)CN3C(=O)CN)[nH]c2cc1C | – | – | 5 µg/mL | 133 mg·h/kg | 176 mg·h/kg | 5 mg·h/kg | 2.8 | 1.9 | – | – | –
C[C@@H](N)C(=O)N[C@H](CCc1ccccc1)C(=O)Nc1cnc2ccccc2c1 | – | – | – | 8.5 mg·h/kg | 5.5 mg·h/kg | – | – | – | – | – | –
